Reference: ChEMBL document CHEMBL1151848, “Aryl nucleoside H-phosphonates. Part 16: synthesis and anti-HIV-1 activity of di-aryl nucleoside phosphotriesters” (Bioorg Med Chem, 2009)

System: not listed separately
Assay: Chemical stability assessed as chemical hydrolysis half life in RPMI-1640 culture medium by HPLC analysis
Assay type: physicochemical
Details: not given
How it was run: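 Chemical hydrolysis of the compounds was followed in RPMI-1640 medium alone.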

SMILES	half-life
O=c1ccn([C@H]2CC[C@@H](COP(=O)(Oc3ccccc3)Oc3cccnc3)O2)c(=O)[nH]1 (some centres not stated)	64.2 h
Cc1cn([C@H]2C[C@H](N=[N+]=[N-])[C@@H](COP(=O)(Oc3ccccc3)Oc3cccnc3)O2)c(=O)[nH]c1=O (some centres not stated)	50.2 h

System: not listed separately
Assay: Selectivity index, ratio of CC50 for human MT4 cells to EC50 for HIV1 3B
Assay type: toxicity, cell-based
Details: read-out: Ratio CC50/EC50

SMILES	selectivity ratio
Nc1ncnc2c1ncn2[C@H]1CC[C@@H](CO)O1	> 19
O=c1ccn([C@H]2CC[C@@H](COP(=O)(Oc3ccccc3)Oc3cccnc3)O2)c(=O)[nH]1 (some centres not stated)	> 2
Cc1cn([C@H]2C[C@H](N=[N+]=[N-])[C@@H](COP(=O)(Oc3ccccc3)Oc3cccnc3)O2)c(=O)[nH]c1=O (some centres not stated)	> 2000
Cc1cn([C@H]2C[C@H](N=[N+]=[N-])[C@@H](CO)O2)c(=O)[nH]c1=O [ZIDOVUDINE]	> 6000

System: Human immunodeficiency virus 1
Assay: Antiviral activity against HIV1 3B infected in human MT4 cells assessed as protection from virus-induced cytopathogenicity after 4 days by MTT assay
Assay type: functional, organism-based
Details: Human immunodeficiency virus 1, 3B, MT4, 96 h
How it was run: (§1)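 MT-4 cells, acutely infected at m.o.i. 0.01, were used to read inhibition of HIV-1-induced cytopathogenicity. Compounds were made as 100 mM DMSO stocks and diluted in culture medium. Viability was read by MTT. EC50 is the concentration giving 50% protection, as the mean (+SD) of three independent determinations.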

SMILES	EC50
O=c1ccn([C@H]2CC[C@@H](CO)O2)c(=O)[nH]1	> 100 µM
Nc1ncnc2c1ncn2[C@H]1CC[C@@H](CO)O1	5.2 µM
O=c1ccn([C@H]2CC[C@@H](COP(=O)(Oc3ccccc3)Oc3cccnc3)O2)c(=O)[nH]1 (some centres not stated)	38 µM
Cc1cn([C@H]2C[C@H](N=[N+]=[N-])[C@@H](COP(=O)(Oc3ccccc3)Oc3cccnc3)O2)c(=O)[nH]c1=O (some centres not stated)	0.05 µM

System: not listed separately
Assay: Chemical stability assessed as enzymatic hydrolysis half life in RPMI-1640 culture medium containing heat non-inactivated fetal bovine serum by HPLC analysis
Assay type: physicochemical
Details: cattle
How it was run: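 Enzymatic hydrolysis by phosphoesterases was followed in RPMI-1640 containing heat non-inactivated FBS (RPMI/FBS 9:1, v/v).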

SMILES	half-life
Cc1ccc(OP(=O)(O)OC[C@H]2O[C@@H](n3cc(C)c(=O)[nH]c3=O)C[C@@H]2N=[N+]=[N-])cn1	28.9 h
O=c1ccn([C@H]2CC[C@@H](COP(=O)(O)Oc3ccccc3)O2)c(=O)[nH]1	25.1 h
Cc1cn([C@H]2C[C@H](N=[N+]=[N-])[C@@H](COP(=O)(O)Oc3cncc(Cl)c3)O2)c(=O)[nH]c1=O	7.27 h
Cc1cn([C@H]2C[C@H](N=[N+]=[N-])[C@@H](COP(=O)(O)Oc3ccncc3)O2)c(=O)[nH]c1=O	8.07 h
Cc1cn([C@H]2C[C@H](N=[N+]=[N-])[C@@H](COP(=O)(O)Oc3ccccc3)O2)c(=O)[nH]c1=O	9.47 h
O=c1ccn([C@H]2CC[C@@H](COP(=O)(O)Oc3cccnc3)O2)c(=O)[nH]1	50.2 h
O=c1ccn([C@H]2CC[C@@H](COP(=O)(O)Oc3ccncc3)O2)c(=O)[nH]1	23.6 h
Nc1ncnc2c1ncn2[C@H]1CC[C@@H](COP(=O)(O)Oc2cccnc2)O1	64.2 h
Cc1cn([C@H]2C[C@H](N=[N+]=[N-])[C@@H](COP(=O)(O)Oc3cccnc3Cl)O2)c(=O)[nH]c1=O	16.3 h
Nc1ncnc2c1ncn2[C@H]1CC[C@@H](COP(=O)(O)Oc2ccccc2)O1	36.1 h
Cc1ncccc1OP(=O)(O)OC[C@H]1O[C@@H](n2cc(C)c(=O)[nH]c2=O)C[C@@H]1N=[N+]=[N-]	15.8 h

System: Human immunodeficiency virus 1
Assay: Antiviral activity against non-nucleoside reverse transcriptase inhibitor-resistant HIV1 bearing reverse transcriptase A17 (K103N, Y181C) mutation infected in human MT4 cells assessed as protection from virus-induced cytopathogenicity after 4 days by MTT assay
Assay type: functional, organism-based
Details: Human immunodeficiency virus 1, MT4, 96 h
How it was run: as §1

SMILES	EC50
O=c1ccn([C@H]2CC[C@@H](COP(=O)(Oc3ccccc3)Oc3cccnc3)O2)c(=O)[nH]1 (some centres not stated)	11 µM
Cc1cn([C@H]2C[C@H](N=[N+]=[N-])[C@@H](COP(=O)(Oc3ccccc3)Oc3cccnc3)O2)c(=O)[nH]c1=O (some centres not stated)	0.02 µM
Cc1cn([C@H]2C[C@H](N=[N+]=[N-])[C@@H](CO)O2)c(=O)[nH]c1=O [ZIDOVUDINE]	0.01 µM

System: not listed separately
Assay: Cytotoxicity against human MT4 cells after 96 hrs by MTT assay
Assay type: cell-based
Details: not given
How it was run: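 Exponentially growing mock-infected MT-4 cells were seeded at 1 × 10⁵ cells/ml in RPMI-1640 with 10% FCS, penicillin G and streptomycin. They were incubated with serial compound dilutions at 37 °C in humidified 5% CO₂, and viability was read by MTT after 96 h. CC50 is the concentration reducing viability by 50%, as the mean of three independent determinations.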

SMILES	CC50 at 96 h
O=c1ccn([C@H]2CC[C@@H](CO)O2)c(=O)[nH]1	> 100 µM
Nc1ncnc2c1ncn2[C@H]1CC[C@@H](CO)O1	> 100 µM
O=c1ccn([C@H]2CC[C@@H](COP(=O)(Oc3ccccc3)Oc3cccnc3)O2)c(=O)[nH]1 (some centres not stated)	> 100 µM
Cc1cn([C@H]2C[C@H](N=[N+]=[N-])[C@@H](COP(=O)(Oc3ccccc3)Oc3cccnc3)O2)c(=O)[nH]c1=O (some centres not stated)	> 100 µM
Cc1cn([C@H]2C[C@H](N=[N+]=[N-])[C@@H](CO)O2)c(=O)[nH]c1=O [ZIDOVUDINE]	60 µM

System: Human immunodeficiency virus 1
Assay: Antiviral activity against efavirenz-resistant HIV1 infected in human MT4 cells assessed as protection from virus-induced cytopathogenicity after 4 days by MTT assay
Assay type: functional, organism-based
Details: Human immunodeficiency virus 1, MT4, 96 h
How it was run: as §1

SMILES	EC50
O=c1ccn([C@H]2CC[C@@H](COP(=O)(Oc3ccccc3)Oc3cccnc3)O2)c(=O)[nH]1 (some centres not stated)	20 µM
Cc1cn([C@H]2C[C@H](N=[N+]=[N-])[C@@H](COP(=O)(Oc3ccccc3)Oc3cccnc3)O2)c(=O)[nH]c1=O (some centres not stated)	0.03 µM
Cc1cn([C@H]2C[C@H](N=[N+]=[N-])[C@@H](CO)O2)c(=O)[nH]c1=O [ZIDOVUDINE]	0.01 µM

System: Human immunodeficiency virus 1
Assay: Antiviral activity against MDR1-resistant HIV1 infected in human MT4 cells assessed as protection from virus-induced cytopathogenicity after 4 days by MTT assay
Assay type: functional, organism-based
Details: Human immunodeficiency virus 1, MT4, 96 h
How it was run: as §1

SMILES	EC50
O=c1ccn([C@H]2CC[C@@H](COP(=O)(Oc3ccccc3)Oc3cccnc3)O2)c(=O)[nH]1 (some centres not stated)	> 100 µM
Cc1cn([C@H]2C[C@H](N=[N+]=[N-])[C@@H](COP(=O)(Oc3ccccc3)Oc3cccnc3)O2)c(=O)[nH]c1=O (some centres not stated)	0.5 µM
Cc1cn([C@H]2C[C@H](N=[N+]=[N-])[C@@H](CO)O2)c(=O)[nH]c1=O [ZIDOVUDINE]	0.1 µM

System: Human immunodeficiency virus 1
Assay: Antiviral activity against non-nucleoside reverse transcriptase inhibitor-resistant HIV1 bearing reverse transcriptase N119 (Y181C) mutation infected in human MT4 cells assessed as protection from virus-induced cytopathogenicity after 4 days by MTT assay
Assay type: functional, organism-based
Details: Human immunodeficiency virus 1, MT4, 96 h
How it was run: as §1

SMILES	EC50
O=c1ccn([C@H]2CC[C@@H](COP(=O)(Oc3ccccc3)Oc3cccnc3)O2)c(=O)[nH]1 (some centres not stated)	30 µM
Cc1cn([C@H]2C[C@H](N=[N+]=[N-])[C@@H](COP(=O)(Oc3ccccc3)Oc3cccnc3)O2)c(=O)[nH]c1=O (some centres not stated)	0.04 µM
Cc1cn([C@H]2C[C@H](N=[N+]=[N-])[C@@H](CO)O2)c(=O)[nH]c1=O [ZIDOVUDINE]	0.01 µM

System: Human immunodeficiency virus 1
Assay: Antiviral activity against azidothymidine-resistant HIV1 infected in human MT4 cells assessed as protection from virus-induced cytopathogenicity after 4 days by MTT assay
Assay type: functional, organism-based
Details: Human immunodeficiency virus 1, MT4, 96 h
How it was run: as §1

SMILES	EC50
O=c1ccn([C@H]2CC[C@@H](COP(=O)(Oc3ccccc3)Oc3cccnc3)O2)c(=O)[nH]1 (some centres not stated)	> 100 µM
Cc1cn([C@H]2C[C@H](N=[N+]=[N-])[C@@H](COP(=O)(Oc3ccccc3)Oc3cccnc3)O2)c(=O)[nH]c1=O (some centres not stated)	2.3 µM
Cc1cn([C@H]2C[C@H](N=[N+]=[N-])[C@@H](CO)O2)c(=O)[nH]c1=O [ZIDOVUDINE]	0.6 µM

System: not listed separately
Assay: Chemical stability in RPMI-1640 culture medium at 2 uM up to 6 days by HPLC analysis
Assay type: physicochemical
Details: 144 h

SMILES	Stability
Cc1ccc(OP(=O)(O)OC[C@H]2O[C@@H](n3cc(C)c(=O)[nH]c3=O)C[C@@H]2N=[N+]=[N-])cn1	Stable
O=c1ccn([C@H]2CC[C@@H](COP(=O)(O)Oc3ccccc3)O2)c(=O)[nH]1	Stable
Cc1cn([C@H]2C[C@H](N=[N+]=[N-])[C@@H](COP(=O)(O)Oc3cncc(Cl)c3)O2)c(=O)[nH]c1=O	Stable
Cc1cn([C@H]2C[C@H](N=[N+]=[N-])[C@@H](COP(=O)(O)Oc3ccncc3)O2)c(=O)[nH]c1=O	Stable
Cc1cn([C@H]2C[C@H](N=[N+]=[N-])[C@@H](COP(=O)(O)Oc3ccccc3)O2)c(=O)[nH]c1=O	Stable
O=c1ccn([C@H]2CC[C@@H](COP(=O)(O)Oc3cccnc3)O2)c(=O)[nH]1	Stable
O=c1ccn([C@H]2CC[C@@H](COP(=O)(O)Oc3ccncc3)O2)c(=O)[nH]1	Stable
Nc1ncnc2c1ncn2[C@H]1CC[C@@H](COP(=O)(O)Oc2cccnc2)O1	Stable
Cc1cn([C@H]2C[C@H](N=[N+]=[N-])[C@@H](COP(=O)(O)Oc3cccnc3Cl)O2)c(=O)[nH]c1=O	Stable
Nc1ncnc2c1ncn2[C@H]1CC[C@@H](COP(=O)(O)Oc2ccccc2)O1	Stable
Cc1ncccc1OP(=O)(O)OC[C@H]1O[C@@H](n2cc(C)c(=O)[nH]c2=O)C[C@@H]1N=[N+]=[N-]	Stable
